Data set [1] concerns Aspergillus fumigatus. The data set is described as follows: Antifungal activity against Aspergillus fumigatus ATCC 90906 assessed as inhibition of fungal growth at 20 ug/mL by alamar blue assay. The format is functional, organism-based. In a few lines:
(§1)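 Broth microdilution modified from NCCLS. DMSO stocks serially diluted in saline and plated in duplicate. Inoculum set by 0.5 McFarland standard. Media: C. albicans in SDB or RPMI 1640; C. neoformans in SDB; A. fumigatus in RPMI-1640 + 5% Alamar Blue. Highest final concentration 20 µg/mL. Plates read before and after incubation by fluorescence 544ex/590em (A. fumigatus) or OD 630 nm. IC50 from percent growth vs concentration.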

Data set [2] has as its system Candida albicans. The data set is described as follows: Antifungal activity against Candida albicans ATCC 90028 assessed as inhibition of fungal growth by alamar blue assay. The format is functional, organism-based. In short, it runs like this:
as §1

In data set [3] the test system is Candida albicans. In words: Antifungal activity against Candida albicans ATCC 90028 by microscopy. The format is functional. In short, it runs like this:
(§2)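 Modified NCCLS microdilution. Samples in DMSO serially diluted in saline and tested in duplicate against inocula standardized to 0.5 McFarland. Broths: C. albicans SDB or RPMI 1640; C. neoformans SDB; A. fumigatus YM broth. Highest final concentration 20 µg/mL. MIC read visually as the lowest concentration with no detectable growth (for Alamar Blue wells, no blue-to-pink change).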

Data set [4] deals with Candida albicans. In words: Fungicidal activity against Candida albicans ATCC 90028. The format is functional.
For data set [5], the system named is Cryptococcus neoformans. The data set is described as follows: Antifungal activity against Cryptococcus neoformans ATCC 90113 assessed as inhibition of fungal growth by alamar blue assay. It counts as functional, organism-based. In short, it runs like this: as §1
Data set [6] has as its system Cryptococcus neoformans. In words: Antifungal activity against Cryptococcus neoformans ATCC 90113 by microscopy. The format is functional. In a few lines: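 Modified NCCLS microdilution. Samples in DMSO serially diluted in saline and tested in duplicate against inocula standardized to 0.5 McFarland. Highest final concentration 20 µg/mL. MIC read visually as the lowest concentration with no detectable growth (for Alamar Blue wells, no blue-to-pink change).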

Data set [7] has as its system Cryptococcus neoformans. In words: Fungicidal activity against Cryptococcus neoformans ATCC 90113. The format is functional.
Data set [8] is described as follows: Cytotoxicity against african green monkey Vero cells after 48 hrs by neutral red assay. It counts as cell-based. To be noted: chlorocebus sabaeus, read-out: TC50. In a few lines:
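Vero kidney fibroblasts seeded at 25,000 cells/well and grown 24 h, then exposed to samples up to 20 µg/ml for 48 h. Viable cells measured by neutral red assay. IC50 taken from growth-inhibition vs concentration curves. DMSO served as vehicle control.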

Data set [9] relates to Aspergillus fumigatus. In words: Antifungal activity against Aspergillus fumigatus ATCC 90906 assessed as inhibition of fungal growth by alamar blue assay. Conditions: Aspergillus fumigatus, ATCC 90906; read-out: IC50. It counts as functional, organism-based. In short, it runs like this: as §1
Data set [10] has as its system Aspergillus fumigatus. In words: Antifungal activity against Aspergillus fumigatus ATCC 90906 by microscopy. It counts as functional. In a few lines: as §2
Data set [11] has as its system Aspergillus fumigatus. In words: Fungicidal activity against Aspergillus fumigatus ATCC 90906. The format is functional.

Activity calls are given as the source filed them.

For orientation: IC50 means the concentration that gives 50% inhibition. As a reminder, the MIC is the least concentration at which growth counts as inhibited. One may read the MFC as the smallest concentration meeting the test's criterion for killing the fungus. As for `C[n+]1cccc(N(CCCCCC2CCCCC2)c2ccc(C#N)cc2)c1.[I-]`, the inhibition entry in [1] is “inactive”. Besides, the IC50 stood at 19 µg/mL in [2] and 2.6 µg/mL in [5]. Moreover, the MIC in [3] was found to be 20 µg/mL; in data set [6] it was 5 µg/mL. Besides, the MFC in [4] was more than 20 µg/mL; in [7] it was 5 µg/mL. For the same compound, the CC50 at 48 h in data set [8] is more than 10 µg/mL.

As to `COc1ccc(N(CCCCCC2CCCCC2)c2ccc[n+](C)c2)cc1.[I-]`, in [1], the inhibition result is “inactive”. Moreover, the IC50 in data set [2] was 5.1 µg/mL; in data set [5], 1.4 µg/mL. Moreover, the MIC in data set [3] came to 10 µg/mL; in data set [6] it was 2.5 µg/mL. The results for the MFC in [4] and in data set [7] were 20 µg/mL and 2.5 µg/mL, respectively. In addition, the CC50 at 48 h in data set [8] was more than 10 µg/mL.

On to `C[n+]1cccc(N(CCCCCC2CCCCC2)c2ccccc2C#N)c1.[I-]`, for which the inhibition entry in [1] is “inactive”. Moreover, the IC50 in data set [5] turned out to be 6.6 µg/mL. Besides, the MIC in data set [6] is 10 µg/mL. Moreover, in data set [7], the MFC turned out to be 20 µg/mL. In addition, the CC50 at 48 h in data set [8] is more than 10 µg/mL.

`COc1ccccc1N(CCCCCC1CCCCC1)c1ccc[n+](C)c1.[I-]`: in data set [1], the inhibition entry is “inactive”. Further, the IC50 stood at 5 µg/mL in [2] and 3 µg/mL in data set [5]. Also, the values for the MIC in data set [3] and in data set [6] were 10 µg/mL and 5 µg/mL, respectively. In addition, the MFC in [4] turned out to be 10 µg/mL; in data set [7], 5 µg/mL.

Regarding `COc1cccc(N(CCCCCC2CCCCC2)c2ccc[n+](C)c2)c1.[I-]`, the inhibition result in data set [1] was “inactive”. The values for the IC50 in data set [2] and in data set [5] were 8.9 µg/mL and 3.6 µg/mL, respectively. Further, the MIC in data set [3] came out at 20 µg/mL; in data set [6], 5 µg/mL. The MFC in data set [4] was more than 20 µg/mL; in [7] it was 5 µg/mL. Besides, in data set [8], the CC50 at 48 h was more than 10 µg/mL.

For `CSc1ccc(N(CCCCCC2CCCCC2)c2ccc[n+](C)c2)cc1.[I-]`, the figures for the IC50 in data set [2], in [5] and in data set [9] were 2 µg/mL, 1.2 µg/mL and 6.4 µg/mL, respectively. In addition, the MIC in [3] stood at 5 µg/mL; in data set [6] it was 1.3 µg/mL; in data set [10], 10 µg/mL. The MFC in data set [4] amounted to 10 µg/mL; in [7], 2.5 µg/mL; in data set [11], 10 µg/mL. Also, the CC50 at 48 h in data set [8] is more than 10 µg/mL.

`C[n+]1cccc(N(CCCCCC2CCCCC2)c2ccccc2C(F)(F)F)c1.[I-]`: in data set [1], the inhibition result is “inactive”. Further, the IC50 in [2] was determined as 2.6 µg/mL; in data set [5], 2.3 µg/mL. In addition, the MIC in data set [3] and in [6] was 5 µg/mL each time. Moreover, the MFC in data set [4] and in data set [7] was 5 µg/mL throughout.

As for `C[n+]1cc(N(CCCCCC2CCCCC2)c2ccc(Cl)cc2)cc2ccccc21.[I-]`, the IC50 in data set [2] was 0.5 µg/mL; in data set [5], 0.4 µg/mL; in [9], 0.8 µg/mL. For the same compound, the MIC in data set [3] was 1.3 µg/mL; in data set [6], 0.6 µg/mL; in data set [10], 1.3 µg/mL. The MFC in data set [4] was 5 µg/mL; in [7], 2.5 µg/mL; in data set [11], 10 µg/mL. In [8], the CC50 at 48 h was determined as 10 µg/mL.

For `C[n+]1cc(N(CCCCCC2CCCCC2)c2ccccc2)cc2ccccc21.[I-]`, the IC50 worked out at 1.2 µg/mL in data set [2], 0.2 µg/mL in data set [5] and 4.6 µg/mL in [9]. The MIC was found to be 2.5 µg/mL in [3], 0.3 µg/mL in data set [6] and 10 µg/mL in data set [10]. The MFC in data set [4] was 2.5 µg/mL; in [7] it was 0.6 µg/mL; in [11], 10 µg/mL. Also, in data set [8], the CC50 at 48 h amounted to 9.8 µg/mL.

For the compound `C[n+]1cc(N(CCCCCC2CCCCC2)c2cccc(Cl)c2)cc2ccccc21.[I-]`, the IC50 in data set [2] is 0.9 µg/mL; in [5] it was 0.9 µg/mL; in data set [9], 1 µg/mL. Also, the MIC stood at 2.5 µg/mL in data set [3], 1.3 µg/mL in [6] and 2.5 µg/mL in [10]. The MFC turned out to be 10 µg/mL in data set [4], 5 µg/mL in data set [7] and 10 µg/mL in [11]. Further, the CC50 at 48 h in data set [8] is more than 10 µg/mL.

The values are drawn from ChEMBL document CHEMBL1641580, “Identification of 3-phenylaminoquinolinium and 3-phenylaminopyridinium salts as new agents against opportunistic fungal pathogens” (Bioorg Med Chem, 2011).
